# From ChEMBL document CHEMBL3576819, “Design, synthesis, biological evaluation and molecular docking studies of phenylpropanoid derivatives as potent anti-hepatitis B virus agents” (Eur J Med Chem, 2015)
# Experiments:
# [1] = test system: Hepatitis B virus; assay: Antiviral activity against Hepatitis B virus infected in human HepG2.2.15 cells assessed as inhibition of HBeAg secretion at 37.5 uM after 9 days by ELISA; assay type: functional; details: HepG2 2.2.15, 216 h
# Summary of the method: (§1)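 HepG2.2.15 cells (MEM, 10% FBS, 380 µg/ml G418) seeded at 1×10^5 cells/ml, held 24 h at 37 °C, then treated with various drug concentrations; medium with drug renewed every 3 d for up to 9 d. Culture medium sampled on days 3, 6 and 9, stored at -20 °C, and assayed for secreted antigen. Lamivudine as positive control; IC50 = 50% inhibition of secretion; means of at least two experiments.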
# [2] = test system: Hepatitis B virus; assay: Antiviral activity against Hepatitis B virus infected in human HepG2.2.15 cells assessed as inhibition of HBV DNA copies per uL at 37.5 uM after 6 days by real-time fluorescence quantitative PCR analysis; assay type: functional; details: HepG2 2.2.15, 144 h
# [3] = test system: Hepatitis B virus; assay: Antiviral activity against Hepatitis B virus infected in human HepG2.2.15 cells assessed as inhibition of HBsAg secretion at 37.5 uM after 3 days by ELISA; assay type: functional; details: HepG2 2.2.15, 72 h; summary of the method: as §1
# [4] = Cytotoxicity against human HepG2.2.15 cells assessed as cell death after 9 days by MTT assay; assay type: cell-based, HepG2 2.2.15
# Summary of the method: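 HepG2.2.15 cells (MEM, 10% FBS, 380 µg/ml G418, 37 °C, 5% CO2) seeded at 1×10^5 cells/ml, cultured 24 h, then exposed to various drug concentrations; drug-containing medium renewed every 3 d. OD read at 450 nm after 9 days; percent cell death calculated; CC50 = concentration killing 50% of cells. Means of at least two experiments.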
# [5] = test system: Hepatitis B virus; assay: Antiviral activity against Hepatitis B virus infected in human HepG2.2.15 cells assessed as inhibition of HBV DNA copies per uL at 300 uM after 3 days by real-time fluorescence quantitative PCR analysis; assay type: functional; details: HepG2 2.2.15, 72 h
# [6] = Selectivity index, ratio of CC50 for human HepG2.2.15 cells to IC50 for Hepatitis B virus infected in human HepG2.2.15 cells assessed as inhibition of HBV DNA replication; assay type: functional
# [7] = test system: Hepatitis B virus; assay: Antiviral activity against Hepatitis B virus infected in human HepG2.2.15 cells assessed as inhibition of HBV DNA copies per uL at 300 uM after 6 days by real-time fluorescence quantitative PCR analysis; assay type: functional; details: HepG2 2.2.15, 144 h
# [8] = test system: Hepatitis B virus; assay: Antiviral activity against Hepatitis B virus infected in human HepG2.2.15 cells assessed as inhibition of HBsAg secretion at 75 uM after 3 days by ELISA; assay type: functional; details: HepG2 2.2.15, 72 h; summary of the method: as §1
# [9] = test system: Hepatitis B virus; assay: Antiviral activity against Hepatitis B virus infected in human HepG2.2.15 cells assessed as inhibition of HBeAg secretion at 150 uM after 3 days by ELISA; assay type: functional; details: HepG2 2.2.15, 72 h; summary of the method: as §1
# [10] = test system: Hepatitis B virus; assay: Antiviral activity against Hepatitis B virus infected in human HepG2.2.15 cells assessed as inhibition of HBV DNA copies per uL at 300 uM after 9 days by real-time fluorescence quantitative PCR analysis; assay type: functional; details: HepG2 2.2.15, 216 h
# [11] = Selectivity index, ratio of CC50 for human HepG2.2.15 cells to IC50 for Hepatitis B virus infected in human HepG2.2.15 cells assessed as inhibition of HBeAg secretion; assay type: functional
# Summary of the method: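 Selectivity index computed as CC50/IC50, with CC50 from cell death of HepG2.2.15 cells after 9 days of treatment (OD 450 nm) and IC50 from 50% inhibition of HBeAg or HBsAg secretion in the same cells; medium with drug renewed every 3 d.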
# [12] = test system: Hepatitis B virus; assay: Antiviral activity against Hepatitis B virus infected in human HepG2.2.15 cells assessed as inhibition of HBeAg secretion at 150 uM after 9 days by ELISA; assay type: functional; details: HepG2 2.2.15, 216 h; summary of the method: as §1
# [13] = test system: Hepatitis B virus; assay: Antiviral activity against Hepatitis B virus infected in human HepG2.2.15 cells assessed as inhibition of HBeAg secretion by ELISA; assay type: functional, organism-based; details: HepG2 2.2.15; summary of the method: as §1
# [14] = test system: Hepatitis B virus; assay: Antiviral activity against Hepatitis B virus infected in human HepG2.2.15 cells assessed as inhibition of HBeAg secretion at 150 uM after 6 days by ELISA; assay type: functional; details: HepG2 2.2.15, 144 h; summary of the method: as §1
# [15] = test system: Hepatitis B virus; assay: Antiviral activity against Hepatitis B virus infected in human HepG2.2.15 cells assessed as inhibition of HBsAg secretion at 37.5 uM after 6 days by ELISA; assay type: functional; details: HepG2 2.2.15, 144 h; summary of the method: as §1
# [16] = test system: Hepatitis B virus; assay: Antiviral activity against Hepatitis B virus infected in human HepG2.2.15 cells assessed as inhibition of HBsAg secretion at 75 uM after 6 days by ELISA; assay type: functional; details: HepG2 2.2.15, 144 h; summary of the method: as §1
# [17] = test system: Hepatitis B virus; assay: Antiviral activity against Hepatitis B virus infected in human HepG2.2.15 cells assessed as inhibition of HBV DNA copies per uL at 150 uM after 6 days by real-time fluorescence quantitative PCR analysis; assay type: functional; details: HepG2 2.2.15, 144 h
# [18] = test system: Hepatitis B virus; assay: Antiviral activity against Hepatitis B virus infected in human HepG2.2.15 cells assessed as inhibition of HBeAg secretion at 300 uM after 9 days by ELISA; assay type: functional; details: HepG2 2.2.15, 216 h; summary of the method: as §1
IC50 [13],SMILES,inhibition at 37.5 µM [1],inhibition at 37.5 µM [2],inhibition at 37.5 µM [3],CC50 at 216 h [4],inhibition at 300 µM [5],Ratio CC50/IC50 [6],inhibition at 300 µM [7],inhibition at 75 µM [8],inhibition at 150 µM [9],inhibition at 300 µM [10],Ratio CC50/IC50 [11],inhibition at 150 µM [12],inhibition at 150 µM [14],inhibition at 37.5 µM [15],inhibition at 75 µM [16],inhibition at 150 µM [17],inhibition at 300 µM [18]
6.2 µM,O=C(/C=C/c1ccc2c(c1)OCO2)O/N=C/c1ccccn1,82.5%,38.1%,36.4%,253 µM,62.8%,10.8,68.8%,58%,55.9%,85.8%,40.82,95.9%,77.6%,55.4%,67.3%,61.6%,96.4%
72.9 µM,COc1cc(/C=C/C(=O)O/N=C/c2ccccn2)cc2c1OCO2,30%,26.9%,17.2%,645 µM,41.1%,6.78,52.9%,27.2%,45.5%,67.5%,8.85,65.3%,63.5%,25.3%,43.9%,44.8%,82.6%
75.3 µM,COc1cc(/C=C/C(=O)O/N=C/c2ccco2)cc2c1OCO2,31%,27.6%,22.3%,820 µM,46.5%,5.87,57.4%,38.8%,51.5%,61.5%,10.89,65.2%,55.5%,24.9%,40.1%,42.9%,74.6%
267 µM,Nc1ccn([C@@H]2CS[C@H](CO)O2)c(=O)n1 [LAMIVUDINE],18.4%,38.6%,11.6%,568 µM,59.5%,82.84,71.6%,22%,23.9%,86.4%,2.13,45.4%,31.1%,7.98%,24.1%,66.8%,4%
